{
  "source": "ChEMBL document CHEMBL4715934",
  "about": "“Discovery of Imidazopyridines as Potent Inhibitors of Indoleamine 2,3-Dioxygenase 1 for Cancer Immunotherapy” (ACS Med Chem Lett, 2021)",
  "key": {"[1]": {"assay": "Metabolic stability in rat liver microsomes assessed as parent compound remaining at 0.5 uM after 10 mins", "format": "ADME, Microsome", "conditions": "read-out: Stabilty", "procedure,_shortened": "(§1)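 Parent compound at 0.5 μM incubated 10 min with 1 mg/mL human, mouse or rat liver microsomes; fraction of parent remaining reported; average of N = 2 unless noted.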"}, "[2]": {"assay": "Metabolic stability in human liver microsomes assessed as parent compound remaining at 0.5 uM after 10 mins", "format": "ADME, Microsome", "conditions": "read-out: Stabilty", "procedure,_shortened": "as §1"}, "PXR (NR1I2)": {"target": "T1, PXR (NR1I2) (Homo sapiens, UniProt O75469)", "T1 sequence (O75469 whole entry)": "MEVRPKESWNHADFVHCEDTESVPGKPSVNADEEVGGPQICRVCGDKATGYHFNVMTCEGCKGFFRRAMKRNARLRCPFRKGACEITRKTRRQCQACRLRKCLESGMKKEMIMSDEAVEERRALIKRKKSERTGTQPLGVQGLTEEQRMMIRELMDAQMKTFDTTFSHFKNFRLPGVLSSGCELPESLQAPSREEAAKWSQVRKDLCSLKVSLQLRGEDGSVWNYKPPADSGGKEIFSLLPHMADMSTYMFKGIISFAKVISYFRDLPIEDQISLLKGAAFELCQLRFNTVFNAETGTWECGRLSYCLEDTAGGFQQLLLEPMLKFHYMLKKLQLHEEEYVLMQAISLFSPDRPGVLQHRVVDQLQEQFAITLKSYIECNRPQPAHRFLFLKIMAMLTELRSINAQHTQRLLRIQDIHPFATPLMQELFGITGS", "assay": "Transactivation of PXR (unknown origin) assessed as CYP450 induction relative to rifampicin"}, "[3]": {"target": "Indoleamine 2,3-dioxygenase 1 (Mus musculus, UniProt P28776)", "sequence (P28776 whole entry)": "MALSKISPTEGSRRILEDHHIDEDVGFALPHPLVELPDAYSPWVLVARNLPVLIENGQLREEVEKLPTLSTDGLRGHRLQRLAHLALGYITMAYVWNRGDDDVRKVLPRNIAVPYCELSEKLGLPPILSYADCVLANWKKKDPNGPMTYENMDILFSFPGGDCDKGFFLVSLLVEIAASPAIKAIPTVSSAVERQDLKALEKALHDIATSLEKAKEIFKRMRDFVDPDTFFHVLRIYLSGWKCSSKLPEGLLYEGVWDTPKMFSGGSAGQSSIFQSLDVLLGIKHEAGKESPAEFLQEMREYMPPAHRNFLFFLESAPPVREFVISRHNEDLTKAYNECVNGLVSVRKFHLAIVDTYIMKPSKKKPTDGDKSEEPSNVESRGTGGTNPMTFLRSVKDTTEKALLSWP", "assay": "Inhibition of IDO1 in recombinant IFN-gamma induced mouse M109 cells incubated for 18 hrs by fluorescence microplate reader assay", "format": "cell-based", "procedure,_shortened": "(§2)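 HeLa (human) or M109 (murine) cells induced with IFNγ to express IDO1, then cellular IDO1 activity measured; values are the average of N = 2 unless noted.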"}, "[4]": {"target": "T2, Nuclear receptor subfamily 1 group I member 2 (Homo sapiens, UniProt O75469)", "T2 sequence (O75469 whole entry)": "T1 sequence (O75469 whole entry)", "assay": "Transactivation of PXR (unknown origin) assessed as CYP450 induction"}, "[5]": {"assay": "Metabolic stability in mouse liver microsomes assessed as parent compound remaining at 0.5 uM after 10 mins", "format": "ADME, Microsome", "conditions": "read-out: Stabilty", "procedure,_shortened": "as §1"}, "[6]": {"target": "T3, Indoleamine 2,3-dioxygenase 1 (Homo sapiens, UniProt P14902)", "T3 sequence (P14902 whole entry)": "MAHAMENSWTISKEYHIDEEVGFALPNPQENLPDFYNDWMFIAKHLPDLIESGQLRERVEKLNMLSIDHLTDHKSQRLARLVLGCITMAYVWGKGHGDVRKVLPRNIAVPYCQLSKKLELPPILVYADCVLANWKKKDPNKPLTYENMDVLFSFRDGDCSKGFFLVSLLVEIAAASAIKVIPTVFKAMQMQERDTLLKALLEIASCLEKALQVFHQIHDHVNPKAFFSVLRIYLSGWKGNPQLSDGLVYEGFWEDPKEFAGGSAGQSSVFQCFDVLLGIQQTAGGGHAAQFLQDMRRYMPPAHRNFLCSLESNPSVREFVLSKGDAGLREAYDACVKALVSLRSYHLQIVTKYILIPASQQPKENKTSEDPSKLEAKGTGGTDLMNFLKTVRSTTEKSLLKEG", "assay": "Inhibition of IDO1 in recombinant IFN-gamma induced human HeLa cells incubated for 18 hrs by fluorescence microplate reader assay", "procedure,_shortened": "as §2"}, "[7]": {"target": "T3, Indoleamine 2,3-dioxygenase 1", "assay": "Inhibition of IDO1 in IFN-gamma/LPS induced human whole blood assessed as tryptophan/kynurenine level measured after 18 hrs by RapidFire mass spectrometry", "format": "tissue-based"}},
  "data": [
    {"smiles": "CCC(Nc1nnc(-c2ccc(OC)cc2)o1)[C@H]1CC[C@H](Oc2ccnc3ccccc23)CC1", "note": "(stereo partly drawn)", "values": [
      {"measurement": "remaining at 10 min, 0.5 µM", "setting": "[1]", "result": 88, "unit": "%"},
      {"measurement": "remaining at 10 min, 0.5 µM", "setting": "[2]", "result": 83, "unit": "%"},
      {"measurement": "Emax", "setting": "PXR (NR1I2)", "result": "> 50", "unit": "%"},
      {"measurement": "IC50", "setting": "[3]", "result": 148, "unit": "nM"},
      {"measurement": "EC50", "setting": "[4]", "result": "> 50", "unit": "µM"},
      {"measurement": "remaining at 10 min, 0.5 µM", "setting": "[5]", "result": 39, "unit": "%"},
      {"measurement": "IC50", "setting": "[6]", "result": 13, "unit": "nM"},
      {"measurement": "IC50", "setting": "[7]", "result": 459, "unit": "nM"}
    ]}
  ]
}
